# NF-kB neuron act – raises NF-kB expression in human neuronal cells; NF-kB reporter expression; stronger effect = higher value; fold change at 12.5 µM; 190,000 tested, 1.6% active; AID 1239; in the data active means fold change above about 3.3
# STAT3 activator – increases IL-6 driven STAT3 reporter signal; 190,000 tested, 0.91% active; activation (% of control), % at 5.6 µM; U3A cells, IL-6 STAT3-luciferase reporter, luminescence; 100% = signal with IL-6 EC80 alone;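 active means activation above the screen-wide mean of compound activation plus 3 SD, cut at about 130% in these data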;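 further: 0% = background luminescence of wells with medium and substrate only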
#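 Material: STAT3-luciferase reporter U3A cells. Controls: IL-6-treated wells, 100% activation. Read-out: % activation versus median of IL-6-stimulated wells. Probe or stimulus: IL-6 stimulus at 33 ng/mL final. Timing: compound 1 h, then IL-6 6 h at 37 °C. Signal: reporter luminescence signal.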
# STAT1 inh – inhibitors of IFN-gamma induced STAT1 signaling; 200,000 tested, 0.35% active; NIH 3T3 STAT1-luciferase reporter, luminescence; inhibition, % at 5.5 µM;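 active means inhibition above a set limit, the mean inhibition across all tested compounds plus 3 SD, cut at about 34% in these data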;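 further: 0% = IFN-gamma with DMSO and 100% = IFN-gamma with 300 µM nifuroxazide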
# STAT3 blocker – inhibitors of IL-6 induced STAT3 signaling; U3A cells, IL-6 STAT3-luciferase reporter, luminescence; host cell line lacks STAT1; inhibition, % at 5.5 µM; 190,000 tested, 0.89% active;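 active means inhibition above the mean inhibition across all screened compounds plus 3 SD, cut at about 44% in these data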;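 further: 0% = DMSO only wells and 100% = 100 µM nifuroxazide control wells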
# STAT1 act – STAT1 signaling activation; NIH 3T3 STAT1-luciferase reporter, IFN-gamma, luminescence; 100% = IFN-gamma alone, no compound; activation (% of control), % at 5.5 µM; 200,000 tested, 2.6% active; AID 932;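 active means activation above the screen-wide mean activation plus 3 SD, cut at about 130% in these data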;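 further: raw ratio to IFN-gamma control signal so 100% means no change and 0% no light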
# APP 5'UTR act – APP 5'UTR luciferase reporter activation; SH-SY5Y APP 5'UTR luciferase reporter, luminescence; zero percent = DMSO vehicle wells; activation, % at 2 µM; 190,000 tested, 1% active;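 active means activation above a set limit, based on mean plus 3 SD of controls, cut at about 140% in these data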
# STAT1 act conf – STAT1 activation, confirmation assay. shares compounds with STAT1 act. NIH 3T3 STAT1-luciferase reporter, IFN-gamma potentiation, luminescence; 100% = IFN-gamma EC80 alone, no compound. activation (% of control), % at 5.7 µM. 1,200 tested, 97% active. AID 1262;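 active means activation above a set limit carried over from the earlier primary STAT1 screen, cut at about 140% in these data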;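 further: simple ratio to median IFN-gamma plus DMSO wells so 0% means no light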
# NFkB act STAT1ct – activates NF-kappaB, counter-screen to STAT1 activators; shares compounds with STAT1 act; HEK293T NF-kB luciferase reporter, TNF-alpha stimulated, luminescence; 100% = TNF-alpha with vehicle only; activation (% of control), % at 5.7 µM; 1,200 tested, 43% active;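 active means activation above the mean of solvent-only control wells plus 3 SD, set per campaign, cut at about 130% in these data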;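 further: TNF-alpha given at a submaximal dose yielding about 80% of full reporter signal; values are well signal over median control so 100% means no change and 0% no light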
# STAT3 act 2 – human STAT3 activation in STAT1 activator counter-screen; activation (% of control), % at 5.7 µM; shares compounds with STAT1 act; 1,200 tested, 46% active; AID 1316; U3A cells STAT3-luciferase reporter, IL-6, luminescence; cells lack STAT1; 100 = IL-6 alone, no compound effect;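 active means activation above the solvent-only control well mean plus 3 SD, set per plate batch, cut at about 110% in these data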;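 further: 0% = no luminescence and 100% = median IL-6 plus DMSO wells; higher means more STAT3 reporter activation so hits are non-selective activators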
# An asterisk follows results filed as active; . = not tested or not shown. Sampled rows, rich in hits. Any-hit rate of the full collection: about 4.9%.
SMILES,NF-kB neuron act,STAT3 activator,STAT1 inh,STAT3 blocker,STAT1 act,APP 5'UTR act,STAT1 act conf,NFkB act STAT1ct,STAT3 act 2
COc1ccccc1C(=O)COC(=O)c1ccc(N(C)C)cc1,1,108,-80,-7,174*,142*,175*,134*,132*
CCCOC(=O)c1ccc(-c2ccc(C=O)o2)cc1,4.8*,112,-70,-16,162*,105,217*,132,104
Cc1nnc(SCC(=O)Nc2ccccc2NC(=O)CSc2nnc(C)s2)s1,1.1,96,3,4,98,9,.,.,.
COc1ccc(NC(=O)C(=S)NC2CCCCC2)cc1,0.91,110,-67,-11,158*,121,194*,138*,115*
O=C(NC12CC3CC(CC(C3)C1)C2)c1ccc(-c2cccc(Cl)c2)o1,0.82,113,-72,-12,164*,192*,210*,143*,128*
O=C(Nc1ccc2c(c1)CCC2)c1ccccc1Br,1.1,90,-59,15,154*,219*,218*,138*,112*
Cc1ccc(OCC(=O)Nc2ccccc2[N+](=O)[O-])c(Br)c1,5.7*,112,-66,0,160*,154*,202*,135*,109
N#C/C(=N\Nc1ccc(F)cc1)C(=N)N1CCCCC1,8.2*,105,-59,-1,155*,138*,216*,127,115*
CCOC(=O)C1CCCN(C(=O)/C=C/c2ccccc2[N+](=O)[O-])C1 (configuration not stated),0.82,101,-1,-4,101,-19,.,.,.
O=C(Cc1cccc2ccccc12)N/N=C/c1ccc(Sc2cccc3cccnc23)o1,0.7,97,3,11,97,-54,.,.,.
CCC(=O)c1ccc(OCc2ccc(C(=O)OC)cc2)c(OC)c1,1.2,103,3,-3,98,-3,.,.,.
Cc1nc2c(ccc3nc(NC(=O)c4ccc5c(c4)OCCO5)sc32)s1,5.4*,72,-75,35,168*,123,230*,129,104
O=C(/C=C/Nc1ccc(Oc2ccccc2Cl)cc1)c1ccco1,6.2*,105,-60,-4,155*,93,178*,144*,135*
CCOC(=O)c1c(C)[nH]c(C(=O)OCCOc2ccccc2C)c1C,3.4*,118,-65,-14,159*,118,183*,125,123*
Cc1cccc(N=C/C(C(=O)C(F)(F)F)=C(\O)c2ccco2)c1,4.8*,99,-70,7,163*,128,173*,132,123*
Cc1cccnc1Nc1nc(-c2ccccn2)cs1,7.5*,102,-156,-2,256*,-93,261*,168*,109
COCCCN=Cc1c(C)[nH]n(-c2ccc(Br)c(C)c2)c1=O,2.7,78,-74,29,165*,147*,250*,122,80
COc1ccc(OC)c(N(CC(=O)Nc2cccc(C(F)(F)F)c2)S(C)(=O)=O)c1,1.2,101,15,0,84,8,.,.,.
Cc1[nH]c2ccccc2c1CCC(N)=O,1.7,105,-7,-2,106,-12,.,.,.
O=C(Nc1cccc([N+](=O)[O-])c1)Nc1ccc2c(c1)OCCO2,3.6*,99,-63,5,156*,127,195*,137*,136*
N#Cc1c(NC(=O)c2ccccc2)sc2c1CCC2,3.8*,94,-67,7,169*,109,191*,118,103
O=C(Nc1ccc(NC(=O)C23CC4CC(CC(C4)C2)C3)cn1)c1ccco1,1.8,108,-93,-8,185*,95,222*,142*,123*
O=C(Nc1ccc2ccccc2c1)c1onc2c1CCCC2,8.1*,93,-60,13,154*,206*,270*,121,98
O=C(COc1ccccc1Br)NC1CCCC1,1.6,95,-24,8,121,13,.,.,.
Cc1cc(S(=O)(=O)NCC(C)C)ccc1OCC(=O)NCc1ccco1,0.98,98,3,7,96,22,.,.,.
SMILES,NF-kB neuron act,STAT3 activator,STAT1 inh,STAT3 blocker,STAT1 act,APP 5'UTR act,STAT1 act conf,NFkB act STAT1ct,STAT3 act 2
CN(Cc1ccccc1)C(=O)COC(=O)c1cc(NS(=O)(=O)c2cccs2)ccc1O,0.94,92,18,17,82,0,.,.,.
CN(C)S(=O)(=O)c1cccc(C(=O)OCC(=O)Nc2sccc2C(N)=O)c1,0.5,82,6,25,94,0,.,.,.
Cc1cccc(Nc2nc(-c3cccs3)cs2)n1,11*,121,-76,-22,179*,208*,261*,147*,144*
COc1cccc(C(=O)NCCCn2ccnc2)c1,1.1,92,6,13,94,3,.,.,.
COc1ccc2c(c1)CCC/C2=N\NC(=O)c1ccoc1C,1.7,110,-57,-13,151*,108,129*,117,100
Cc1[nH]c2ccccc2c1/C=N/NC(=O)C1CC1(c1ccccc1)c1ccccc1 (configuration not stated),0.6,117,-8,-24,108,16,.,.,.
O=C(/C=C/c1cccc(Cl)c1)NCCN1CCOCC1,1.1,93,17,6,86,-9,.,.,.
COc1cccc(-c2cc(=O)c3cc(NC(=O)c4ccccc4)ccc3[nH]2)c1,0.99,110,-1,-15,101,-87,.,.,.
CCOC(=O)c1cnc(SCc2nc(N)nc(Nc3ccccc3)n2)nc1N,0.5,107,-3,-5,101,-21,.,.,.
Cc1cccc(/C=N\NC(=O)c2ccc(Cl)cc2)c1O,4.3*,87,-62,18,155*,2,161*,124,95
COc1ccc(-c2cc(-c3ccc(OC)cc3)[nH]n2)cc1,1.4,89,-56,15,151*,53,162*,123,94
CC(O)/C=C/c1ccc2ccccc2n1 (configuration not stated),2.6,105,-12,-1,112,10,.,.,.
CSc1nc2ccc(NC(=O)c3ccc(Cl)s3)cc2s1,1.5,.,-96,.,186*,138*,181*,140*,104
O=[N+]([O-])c1ccc(COn2nnc3ccccc32)cc1,1.1,88,-20,19,115,-12,.,.,.

# Screening results as filed in PubChem.
